Measured values as given in ChEMBL document CHEMBL5303300, “EUbOPEN Chemogenomics Library - Multiplex” (2023).
Values joined by “and” are separate entries in the source; they are usually repeats but may differ in a detail not shown here. Equal values may be shown once.

Tests used:
U2OS = assay: Multiplex assay against U2OS; assay type: toxicity, cell-based; conditions: human, number of replicates 2
Method in brief: (§1)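 Cells stained live at seeding with Hoechst33342, BioTracker Green Microtubule Cytoskeleton Dye, MitoTracker Red and Annexin V Alexa Fluor 680 were imaged on a CQ1 microscope at 37°C and 5% CO2 after compound addition. Their classification by CellPathfinder machine-learning gating ran from Hoechst high-intensity objects versus normal cells, to healthy, pyknosed or fragmented nuclei among normal cells, to mitotic or apoptotic among pyknosed cells. Tubulin, mitochondrial-mass and membrane-permeability phenotypes are per cents of healthy-nucleus cells.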

Fibroblast = assay: Multiplex assay against human fibroblast; assay type: toxicity, cell-based; conditions: number of replicates 2; method in brief: as §1
[1] = 12 h, 1 µM, compound concentration 1 uM
[2] = 12 h, 10 µM, compound concentration 10 uM
[3] = 24 h, 1 µM, compound concentration 1 uM
[4] = 24 h, 10 µM, compound concentration 10 uM
[5] = 48 h, 1 µM, compound concentration 1 uM
[6] = 48 h, 10 µM, compound concentration 10 uM

SMILES: CN(C)C/C=C/C(=O)Nc1cc2c(Nc3ccc(F)c(Cl)c3)ncnc2cc1OC[C@@H]1CCCO1
- Population Apoptotic (%) (U2OS; [1]): 66% and 86%
- Population Healthy Nuclei (%) (U2OS; [1]): 40% and 79%
- Population Hoechst High Intensity Objects (%) (U2OS; [1]): 0%
- Population Membrane Permeable-Phenotype (%) (U2OS; [1]): 27% and 24%
- Population Mitochondria Different-Phenotype (%) (U2OS; [1]): 9% and 22%
- Population Mitotic Cells (%) (U2OS; [1]): 33% and 13%
- Population Normal (%) (U2OS; [1]): 100%
- Population Pyknosed Nuclei (%) (U2OS; [1]): 22% and 14%
- Population Tubulin-Different-Phenotype (%) (U2OS; [1]): 63% and 53%
- Population Apoptotic (%) (U2OS; [2]): 76% and 59%
- Population Healthy Nuclei (%) (U2OS; [2]): 23% and 66%
- Population Hoechst High Intensity Objects (%) (U2OS; [2]): 0%
- Population Membrane Permeable-Phenotype (%) (U2OS; [2]): 66% and 25%
- Population Mitochondria Different-Phenotype (%) (U2OS; [2]): 50% and 48%
- Population Mitotic Cells (%) (U2OS; [2]): 23% and 40%
- Population Normal (%) (U2OS; [2]): 100% and 99%
- Population Pyknosed Nuclei (%) (U2OS; [2]): 50% and 25%
- Population Tubulin-Different-Phenotype (%) (U2OS; [2]): 83% and 97%
- Population Apoptotic (%) (U2OS; [3]): 71% and 77%
- Population Healthy Nuclei (%) (U2OS; [3]): 42% and 74%
- Population Hoechst High Intensity Objects (%) (U2OS; [3]): 0%
- Population Membrane Permeable-Phenotype (%) (U2OS; [3]): 14% and 18%
- Population Mitochondria Different-Phenotype (%) (U2OS; [3]): 21% and 36%
- Population Mitotic Cells (%) (U2OS; [3]): 28% and 22%
- Population Normal (%) (U2OS; [3]): 100% and 99%
- Population Pyknosed Nuclei (%) (U2OS; [3]): 21% and 20%
- Population Tubulin-Different-Phenotype (%) (U2OS; [3]): 35% and 48%
- Population Apoptotic (%) (U2OS; [4]): 85% and 65%
- Population Hoechst High Intensity Objects (%) (U2OS; [4]): 0% and 1%
- Population Membrane Permeable-Phenotype (%) (U2OS; [4]): 100% and 35%
- Population Mitochondria Different-Phenotype (%) (U2OS; [4]): 80% and 70%
- Population Mitotic Cells (%) (U2OS; [4]): 14% and 34%
- Population Normal (%) (U2OS; [4]): 100% and 98%
- Population Pyknosed Nuclei (%) (U2OS; [4]): 46% and 37%
- Population Tubulin-Different-Phenotype (%) (U2OS; [4]): 100% and 93%
- Population Apoptotic (%) (U2OS; [5]): 66% and 88%
- Population Healthy Nuclei (%) (U2OS; [5]): 39% and 76%
- Population Hoechst High Intensity Objects (%) (U2OS; [5]): 0%
- Population Membrane Permeable-Phenotype (%) (U2OS; [5]): 27% and 14%
- Population Mitochondria Different-Phenotype (%) (U2OS; [5]): 45% and 26%
- Population Mitotic Cells (%) (U2OS; [5]): 33% and 11%
- Population Normal (%) (U2OS; [5]): 100%
- Population Pyknosed Nuclei (%) (U2OS; [5]): 21% and 18%
- Population Tubulin-Different-Phenotype (%) (U2OS; [5]): 63% and 40%
- Population Apoptotic (%) (U2OS; [6]): 76% and 90%
- Population Hoechst High Intensity Objects (%) (U2OS; [6]): 0% and 2%
- Population Membrane Permeable-Phenotype (%) (U2OS; [6]): 100% and 50%
- Population Mitochondria Different-Phenotype (%) (U2OS; [6]): 100% and 79%
- Population Mitotic Cells (%) (U2OS; [6]): 23% and 10%
- Population Normal (%) (U2OS; [6]): 100% and 97%
- Population Pyknosed Nuclei (%) (U2OS; [6]): 43% and 56%
- Population Tubulin-Different-Phenotype (%) (U2OS; [6]): 100% and 89%
- Population Apoptotic (%) (Fibroblast; [1]): 31% and 30%
- Population Fragmented Nuclei (%) (Fibroblast; [1]): 16% and 20%
- Population Healthy Nuclei (%) (Fibroblast; [1]): 57% and 60%
- Population Hoechst High Intensity Objects (%) (Fibroblast; [1]): 0%
- Population Membrane Permeable-Phenotype (%) (Fibroblast; [1]): 14% and 13%
- Population Mitochondria Different-Phenotype (%) (Fibroblast; [1]): 0% and 1%
- Population Mitotic Cells (%) (Fibroblast; [1]): 68% and 69%
- Population Normal (%) (Fibroblast; [1]): 99% and 100%
- Population Pyknosed Nuclei (%) (Fibroblast; [1]): 26% and 18%
- Population Tubulin-Different-Phenotype (%) (Fibroblast; [1]): 67% and 54%
- Total Cell Count (Fibroblast; [1]): 169 and 229
- Population Apoptotic (%) (Fibroblast; [2]): 40% and 32%
- Population Fragmented Nuclei (%) (Fibroblast; [2]): 12% and 15%
- Population Healthy Nuclei (%) (Fibroblast; [2]): 41% and 47%
- Population Hoechst High Intensity Objects (%) (Fibroblast; [2]): 1% and 3%
- Population Membrane Permeable-Phenotype (%) (Fibroblast; [2]): 46% and 40%
- Population Mitochondria Different-Phenotype (%) (Fibroblast; [2]): 9% and 11%
- Population Mitotic Cells (%) (Fibroblast; [2]): 59% and 67%
- Population Normal (%) (Fibroblast; [2]): 98% and 96%
- Population Pyknosed Nuclei (%) (Fibroblast; [2]): 46% and 36%
- Population Tubulin-Different-Phenotype (%) (Fibroblast; [2]): 78% and 88%
- Total Cell Count (Fibroblast; [2]): 181 and 317
- Population Apoptotic (%) (Fibroblast; [3]): 50% and 67%
- Population Fragmented Nuclei (%) (Fibroblast; [3]): 14% and 20%
- Population Healthy Nuclei (%) (Fibroblast; [3]): 65% and 66%
- Population Hoechst High Intensity Objects (%) (Fibroblast; [3]): 0%
- Population Membrane Permeable-Phenotype (%) (Fibroblast; [3]): 6% and 8%
- Population Mitochondria Different-Phenotype (%) (Fibroblast; [3]): 2% and 5%
- Population Mitotic Cells (%) (Fibroblast; [3]): 50% and 32%
- Population Normal (%) (Fibroblast; [3]): 99% and 100%
- Population Pyknosed Nuclei (%) (Fibroblast; [3]): 19% and 13%
- Population Tubulin-Different-Phenotype (%) (Fibroblast; [3]): 69% and 51%
- Total Cell Count (Fibroblast; [3]): 155 and 235
- Population Apoptotic (%) (Fibroblast; [4]): 68% and 65%
- Population Fragmented Nuclei (%) (Fibroblast; [4]): 17% and 13%
- Population Healthy Nuclei (%) (Fibroblast; [4]): 27% and 29%
- Population Hoechst High Intensity Objects (%) (Fibroblast; [4]): 2% and 6%
- Population Membrane Permeable-Phenotype (%) (Fibroblast; [4]): 27% and 28%
- Population Mitochondria Different-Phenotype (%) (Fibroblast; [4]): 45% and 47%
- Population Mitotic Cells (%) (Fibroblast; [4]): 31% and 34%
